Activity calls are given as the source filed them. Square brackets hold non-standard residues; d marks the D form. Peptide text beside a SMILES is read from it. Inp = O=C(O)C1CCNCC1
Columns and labels:
Mus musculus [1] = assay: Antinociceptive activity in icv dosed Swiss albino CD1 mouse assessed as inhibition of jumping by hot plate test in presence of MOR antagonist beta-funaltrexamine; format: functional, organism-based
Method in brief: (§1)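 CD1 male mice given peptide i.c.v. in 0.9% NaCl with MOR antagonist β-funaltrexamine (1 µg). Hot plate at 55±0.5 °C, 240 s cut-off; latencies to paw licking, rearing and jumping versus controls. Mean ± SEM of 10 mice per group; two-way ANOVA followed by Student-Newman-Keuls test.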

Mu-type opioid receptor [2] = molecular target: T1, Mu-type opioid receptor (Homo sapiens, UniProt P35372); assay: Binding affinity to recombinant OPRM1 receptor immobilized on biosensor assessed as dissociation rate constant by BIAcore X system
T1 sequence (P35372 whole entry): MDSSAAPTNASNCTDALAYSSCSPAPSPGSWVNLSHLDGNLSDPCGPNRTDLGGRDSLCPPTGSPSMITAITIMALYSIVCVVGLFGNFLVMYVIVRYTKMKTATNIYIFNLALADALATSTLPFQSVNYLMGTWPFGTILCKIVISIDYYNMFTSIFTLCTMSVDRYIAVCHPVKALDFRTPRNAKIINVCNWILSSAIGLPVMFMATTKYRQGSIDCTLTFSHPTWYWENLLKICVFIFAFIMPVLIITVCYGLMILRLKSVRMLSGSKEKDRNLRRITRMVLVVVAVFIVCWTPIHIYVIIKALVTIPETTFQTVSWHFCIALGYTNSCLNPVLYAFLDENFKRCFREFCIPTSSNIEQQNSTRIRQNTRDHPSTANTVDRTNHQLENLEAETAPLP
Method in brief: (§2)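 Surface plasmon resonance at 37 °C: recombinant OPRM1 protein immobilised on CM5 chip by amine coupling (10 µg/ml in 10 mM sodium acetate, pH 5.0). Peptides at about 0.4 mM in HBS (10 mM HEPES, 150 mM NaCl, 3 mM EDTA, 0.005% P20, pH 7.4) injected 30 s at 20 µl/min; association/dissociation RU fitted for ka and kd.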

Mus musculus [3] = assay: Antinociceptive activity in Swiss albino CD1 mouse assessed as inhibition of paw licking at 3 ng, icv by hot plate test; format: functional, organism-based
Method in brief: (§3)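 Male Swiss albino CD1 mice (20-22 g), peptide given i.c.v. into left ventricle in 0.9% NaCl. Placed on 55±0.5 °C hot plate 5 min post-injection; latency to paw licking (also rearing, jumping) versus saline-injected controls; cut-off 240 s. Dose-response curves; mean ± SEM, 10 mice per group.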

Mus musculus [4] = assay: Antinociceptive activity in icv dosed Swiss albino CD1 mouse assessed as inhibition of rearing by hot plate test in presence of MOR antagonist beta-funaltrexamine; format: functional, organism-based; method in brief: as §1
Mus musculus [5] = assay: Antinociceptive activity in Swiss albino CD1 mouse assessed as duration of inhibition of paw licking at 0.1 ng, icv by hot plate test; format: functional
Method in brief: (§4)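 Male Swiss albino CD1 mice (20-22 g), i.c.v. injection into left ventricle in 0.9% NaCl. Hot plate at 55±0.5 °C; latencies to paw licking, rearing and jumping, cut-off 240 s; saline controls. Time-course readings at 5, 10, 20, 30, 45, 60, 90, 120, 150 and 180 min after dosing; duration of effect recorded.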

Mu-type opioid receptor [6] = molecular target: Mu-type opioid receptor (Rattus norvegicus, UniProt P33535); assay: Displacement of [3H]DAMGO from mu opioid receptor in Wistar rat brain membrane; format: cell membranes
Sequence of Mu-type opioid receptor (Rattus norvegicus, UniProt P33535) (P33535 whole entry): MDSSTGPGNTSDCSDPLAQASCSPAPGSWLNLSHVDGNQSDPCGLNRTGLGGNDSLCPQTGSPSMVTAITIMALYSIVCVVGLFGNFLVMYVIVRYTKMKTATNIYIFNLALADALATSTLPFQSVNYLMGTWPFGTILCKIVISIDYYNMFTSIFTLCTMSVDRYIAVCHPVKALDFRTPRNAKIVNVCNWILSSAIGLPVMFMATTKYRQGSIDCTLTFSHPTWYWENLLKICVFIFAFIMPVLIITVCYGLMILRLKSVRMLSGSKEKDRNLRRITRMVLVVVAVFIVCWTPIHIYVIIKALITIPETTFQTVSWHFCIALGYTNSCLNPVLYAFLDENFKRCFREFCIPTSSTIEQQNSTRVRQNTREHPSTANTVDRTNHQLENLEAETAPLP

Mus musculus [7] = assay: Antinociceptive activity in icv dosed Swiss albino CD1 mouse assessed as inhibition of paw licking by hot plate test; format: functional, organism-based; method in brief: as §3
[8] = molecular target: Delta-type opioid receptor (Rattus norvegicus, UniProt P33533); assay: Displacement of [3H][Ile5,6]deltorphin-2 from delta opioid receptor in Wistar rat brain membrane; format: cell membranes
Sequence of Delta-type opioid receptor (P33533 whole entry): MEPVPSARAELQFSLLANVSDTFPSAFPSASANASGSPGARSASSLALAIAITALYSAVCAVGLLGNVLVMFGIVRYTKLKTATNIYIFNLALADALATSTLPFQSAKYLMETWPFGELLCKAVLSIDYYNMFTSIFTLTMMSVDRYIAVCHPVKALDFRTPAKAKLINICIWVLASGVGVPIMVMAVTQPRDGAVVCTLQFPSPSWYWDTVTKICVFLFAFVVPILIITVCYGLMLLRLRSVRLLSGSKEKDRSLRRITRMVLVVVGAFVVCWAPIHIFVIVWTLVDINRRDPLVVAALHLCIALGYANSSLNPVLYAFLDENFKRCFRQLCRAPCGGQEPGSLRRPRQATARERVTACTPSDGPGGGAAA

[9] = Stability in rat brain homogenates assessed as degradation half life; format: ADME, tissue-based; settings: brain homogenate
Method in brief: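 Pooled rat brain homogenate (in 50 mM Tris-HCl pH 7.4, 10 mg protein/ml aliquot) incubated with 0.5 mM peptide stock at 37 °C for 0-60 min; stopped on ice with 1 M HCl, centrifuged. Remaining peptide peak area regressed as ln(A/A0) versus time for k; t1/2 = ln2/k. Three experiments in duplicate.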

Mus musculus [10] = assay: Antinociceptive activity in Swiss albino CD1 mouse assessed as duration of inhibition of rearing at 0.1 ng, icv by hot plate test; format: functional; method in brief: as §4
Mus musculus [11] = assay: Antinociceptive activity in icv dosed Swiss albino CD1 mouse assessed as inhibition of paw licking by hot plate test in presence of MOR antagonist beta-funaltrexamine; format: functional, organism-based; method in brief: as §1
Mu-type opioid receptor [12] = molecular target: T1, Mu-type opioid receptor; assay: Binding affinity to recombinant OPRM1 receptor immobilized on biosensor assessed as association rate constant by BIAcore X system; method in brief: as §2
Mus musculus [13] = assay: Antinociceptive activity in Swiss albino CD1 mouse assessed as duration of inhibition of jumping at 0.1 ng, icv by hot plate test; format: functional; method in brief: as §4
Rattus norvegicus = organism: Rattus norvegicus; assay: Selectivity ratio of IC50 for delta opioid receptor to IC50 for mu opioid receptor in Wistar rat brain membrane; format: cell membranes
Method in brief: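 Wistar rat brain crude membranes incubated 120 min at 25 °C with peptide and 0.5 nM [3H]DAMGO (MOR) or 0.5 nM [3H][Ile5,6]deltorphin-2 (DOR) in 50 mM Tris/HCl pH 7.4 with 5 mM MgCl2, 1 mM EDTA, 100 mM NaCl, bacitracin.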

Mus musculus [14] = assay: Antinociceptive activity in iv dosed Swiss albino CD1 mouse assessed as inhibition of paw licking by hot plate test; format: functional, organism-based
Mus musculus [15] = assay: Antinociceptive activity in Swiss albino CD1 mouse assessed as duration of inhibition of jumping at 3 ng, icv by hot plate test; format: functional; method in brief: as §4
Mus musculus [16] = assay: Antinociceptive activity in Swiss albino CD1 mouse assessed as duration of inhibition of rearing at 3 ng, icv by hot plate test; format: functional; method in brief: as §4
Mus musculus [17] = assay: Antinociceptive activity in Swiss albino CD1 mouse assessed as inhibition of paw licking at 100 ng, icv by hot plate test; format: functional, organism-based; method in brief: as §3
Mus musculus [18] = assay: Antinociceptive activity in Swiss albino CD1 mouse assessed as duration of inhibition of paw licking at 3 ng, icv by hot plate test; format: functional; method in brief: as §4

SMILES: Cc1cc(O)cc(C)c1C[C@H](N)C(=O)N1CCC[C@@H](C(=O)N[C@@H](Cc2ccccc2)C(=O)N[C@@H](Cc2ccccc2)C(N)=O)C1
- Activity (Mus musculus [1]): inactive
- Kd (Mu-type opioid receptor [2]): 0.29 s⁻¹
- Activity (Mus musculus [3]): Active
- Activity (Mus musculus [4]): inactive
- Activity (Mus musculus [5]): >170 min
- IC50 (Mu-type opioid receptor [6]): 0.035 nM
- Activity (Mus musculus [7]): Dose-dependent effect
- IC50 [8]: 407 nM
- half-life [9]: 30.9 min
- Activity (Mus musculus [10]): >170 min
- AC50 (Mus musculus [11]): Not Active
- Ka (Mu-type opioid receptor [12]): 515 M⁻¹ s⁻¹
- Activity (Mus musculus [13]): >170 min
- Ratio IC50 (Rattus norvegicus): > 1000
- Activity (Mus musculus [14]): inactive

SMILES: NC(=O)[C@H](Cc1ccccc1)NC(=O)[C@H](Cc1c[nH]c2ccccc12)NC(=O)[C@@H]1CCCCN1C(=O)[C@@H](N)Cc1ccc(O)cc1
- IC50 (Mu-type opioid receptor [6]): 20.4 nM
- IC50 [8]: > 1000 nM
- half-life [9]: 9.68 min
- Ratio IC50 (Rattus norvegicus): > 49

SMILES: NC(=O)[C@H](Cc1ccccc1)NC(=O)[C@H](Cc1c[nH]c2ccccc12)NC(=O)C1CCN(C(=O)[C@@H](N)Cc2ccc(O)cc2)CC1 (H-Y[Inp]WF-NH2)
- IC50 (Mu-type opioid receptor [6]): 401 nM
- IC50 [8]: 860 nM
- half-life [9]: 78.5 min
- Ratio IC50 (Rattus norvegicus): 2.15

SMILES: NC(=O)[C@H](Cc1ccccc1)NC(=O)[C@H](Cc1c[nH]c2ccccc12)NC(=O)[C@@H]1CCCN1C(=O)[C@@H](N)Cc1ccc(O)cc1 [ENDOMORPHIN-1]
- half-life [9]: 6.02 min

SMILES: NC(=O)[C@H](Cc1ccccc1)NC(=O)[C@H](Cc1c[nH]c2ccccc12)NC(=O)[C@@H]1CCCN(C(=O)[C@@H](N)Cc2ccc(O)cc2)C1
- IC50 (Mu-type opioid receptor [6]): 3.55 nM
- IC50 [8]: > 1000 nM
- half-life [9]: 29.6 min
- Ratio IC50 (Rattus norvegicus): > 281

SMILES: NC(=O)[C@H](Cc1ccccc1)NC(=O)[C@H](Cc1ccccc1)NC(=O)[C@@H]1CCCCN1C(=O)[C@@H](N)Cc1ccc(O)cc1
- IC50 (Mu-type opioid receptor [6]): 80 nM
- IC50 [8]: > 1000 nM
- half-life [9]: 6.8 min
- Ratio IC50 (Rattus norvegicus): > 12.5

SMILES: NC(=O)[C@H](Cc1ccccc1)NC(=O)[C@H](Cc1ccccc1)NC(=O)[C@@H]1CCCN1C(=O)[C@@H](N)Cc1ccc(O)cc1 [ENDOMORPHIN 2]
- Activity (Mus musculus [15]): 50 min
- half-life [9]: 4.8 min
- Activity (Mus musculus [16]): 50 min
- Activity (Mus musculus [17]): Active
- Activity (Mus musculus [18]): 50 min

SMILES: Cc1cc(O)cc(C)c1C[C@H](N)C(=O)N1CCC[C@@H](C(=O)N[C@@H](Cc2c[nH]c3ccccc23)C(=O)N[C@@H](Cc2ccccc2)C(N)=O)C1
- IC50 (Mu-type opioid receptor [6]): 0.38 nM
- IC50 [8]: 89 nM
- half-life [9]: 35.8 min
- Ratio IC50 (Rattus norvegicus): 234

SMILES: NC(=O)[C@H](Cc1ccccc1)NC(=O)[C@H](Cc1ccccc1)NC(=O)[C@@H]1CCCN(C(=O)[C@@H](N)Cc2ccc(O)cc2)C1
- Activity (Mus musculus [1]): inactive
- Kd (Mu-type opioid receptor [2]): 0.55 s⁻¹
- Activity (Mus musculus [4]): inactive
- Activity (Mus musculus [5]): 150 min
- IC50 (Mu-type opioid receptor [6]): 0.04 nM
- Activity (Mus musculus [7]): Dose-dependent effect
- IC50 [8]: > 1000 nM
- half-life [9]: 48 min
- Activity (Mus musculus [10]): 150 min
- AC50 (Mus musculus [11]): Not Active
- Ka (Mu-type opioid receptor [12]): 570 M⁻¹ s⁻¹
- Activity (Mus musculus [13]): 150 min
- Ratio IC50 (Rattus norvegicus): > 1000
- Activity (Mus musculus [17]): Active
- Activity (Mus musculus [14]): inactive

Reference: ChEMBL document CHEMBL1137770, “Biological activity of endomorphin and [Dmt1]endomorphin analogs with six-membered proline surrogates in position 2” (Bioorg Med Chem, 2009)
